Consider 13 molecules from ChEMBL document CHEMBL4382211, “Design, synthesis, and X-ray studies of potent HIV-1 protease inhibitors incorporating aminothiochromane and aminotetrahydronaphthalene carboxamide derivatives as the P2 ligands” (Eur J Med Chem, 2018).

Series [1] has as its system Human immunodeficiency virus 1. The experiment in a line: Antiviral activity against HIV1 NL4-3 infected in human MT4 cells after 7 days by MTT assay. It counts as functional, organism-based. As to conditions: Human immunodeficiency virus 1, NL4-3, MT4, 168 h. An outline of the steps: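 MT-4 human T-lymphoid cells were exposed to HIV-1 NL4-3 (subtype B). IC50 values are the mean of at least two experiments.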
In general terms: Tetrazolium dyes change colour on reduction, which living cells bring about.

The target of a further series is Protease (Human immunodeficiency virus 1, UniProt Q9YQ12). The experiment in a line: Inhibition of HIV1 protease using fluorogenic substrate by continuous fluorometric assay.
A short description of series [2]: (§1) Cytotoxicity against human MT4 cells after 7 days by MTT assay. It counts as cell-based. Conditions: MT4 cells.
Series [3] can be described thus: Selectivity index, ratio of CC50 for human MT4 cells to IC50 for HIV1 NL4-3. The format is toxicity. Conditions: read-out: Ratio CC50/IC50. In a few lines:
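Antiviral IC50 measured in MT-4 human T-lymphoid cells exposed to HIV-1 NL4-3 (subtype B), with values the mean of at least two experiments. CC50 (cytotoxicity) determined in MT-4 cells, given in μM. Index calculated as CC50 divided by IC50.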

The test system of the next series is MT4. Described as §1. It counts as cell-based. Conditions: mt4, 168 h.

Protease, sequence (Q9YQ12 whole entry): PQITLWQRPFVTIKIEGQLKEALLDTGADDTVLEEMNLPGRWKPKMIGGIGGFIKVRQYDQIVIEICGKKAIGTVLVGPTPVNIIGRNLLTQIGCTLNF

Take `CC(C)(C)NC(=O)[C@@H]1C[C@@H]2CCCC[C@@H]2CN1C[C@@H](O)[C@H](Cc1ccccc1)NC(=O)[C@H](CC(N)=O)NC(=O)c1ccc2ccccc2n1`: the IC50 (in general, the concentration that gives 50% inhibition) in series [1] is 15 nM.
Molecule `COc1ccc(S(=O)(=O)N(CC(C)C)C[C@@H](O)[C@H](Cc2ccccc2)NC(=O)c2ccc3c(c2)[C@@H](NC(=O)OC(C)(C)C)CC[C@H]3O)cc1` gave a half-inhibitory concentration (IC50) in series [1] above 1000 nM. Besides, the inhibition constant (Ki) (in general, the dissociation constant of the complex between target and ligand, obtained from inhibition or displacement) at Protease is 0.3 nM.
As to `COc1ccc(S(=O)(=O)N(CC(C)C)C[C@@H](O)[C@H](Cc2ccccc2)NC(=O)c2ccc3c(c2)[C@H](NC(=O)OC(C)(C)C)CC[C@@H]3O)cc1`, the IC50 in series [1] is above 1000 nM. The molecule further displayed an inhibition constant (Ki) on Protease of 1.63 nM.
With `COc1ccc(S(=O)(=O)N(CC(C)C)C[C@@H](O)[C@H](Cc2ccccc2)NC(=O)c2ccc3c(c2)[C@@H](N)CC[C@H]3O)cc1`, in series [1], the 50% inhibitory concentration (IC50) is above 1000 nM. The Ki at Protease was found to be 17 nM.
`COc1ccc(S(=O)(=O)N(CC(C)C)C[C@@H](O)[C@H](Cc2ccccc2)NC(=O)c2ccc3c(c2)[C@H](N)CC[C@@H]3O)cc1` displayed an IC50 in series [1] above 1000 nM. In addition, affinity on Protease was put at a Ki of 1.1 nM.
Consider `COc1ccc(S(=O)(=O)N(CC(C)C)C[C@@H](O)[C@H](Cc2ccccc2)NC(=O)c2ccc3c(c2)[C@H](NC(=O)OC(C)(C)C)CCS3(=O)=O)cc1`, for which the midpoint of inhibition in series [1], the IC50, lay at 476 nM. The inhibitory constant (Ki) at Protease is 0.1 nM. Also, the cytotoxic concentration (CC50) – broadly, the concentration that lowers cell viability or growth by half – at 168 h in series [2] was above 100000 nM. In addition, the selectivity ratio in series [3] was above 210.
For `COc1ccc(S(=O)(=O)N(CC(C)C)C[C@@H](O)[C@H](Cc2ccccc2)NC(=O)c2ccc3c(c2)[C@@H](N)CC[C@@H]3O)cc1`, in series [1], the IC50 was 232 nM. For the same molecule, the inhibition constant Ki at Protease turned out to be 0.06 nM. Also, the midpoint of cytotoxicity in the series with MT4, the CC50, lay at 35100 nM. The selectivity ratio in series [3] came to 151.
Molecule `COc1ccc(S(=O)(=O)N(CC(C)C)C[C@@H](O)[C@H](Cc2ccccc2)NC(=O)c2ccc3c(c2)[C@@H](NC(=O)OC(C)(C)C)CCS3(=O)=O)cc1` yielded a concentration for half-maximal inhibition (IC50) in series [1] of 47 nM. Besides, on Protease, the inhibition constant (Ki) amounted to 0.008 nM. In series [2], the CC50 at 168 h was above 100000 nM. Moreover, the selectivity ratio in series [3] was above 2130.
Regarding `COc1ccc(S(=O)(=O)N(CC(C)C)C[C@@H](O)[C@H](Cc2ccccc2)NC(=O)c2ccc3c(c2)[C@@H](NC(=O)OC(C)(C)C)CC[C@@H]3O)cc1`, in series [1], the IC50 is 254 nM. On Protease, the Ki was 0.14 nM. In the series on MT4, this molecule displayed a CC50 of 33300 nM. The selectivity ratio in series [3] was 131.
In series [1], `COc1ccc(S(=O)(=O)N(CC(C)C)C[C@@H](O)[C@H](Cc2ccccc2)NC(=O)c2ccc3c(c2)[C@@H](NC(=O)OC(C)(C)C)CCS3)cc1` gave an IC50 above 1000 nM. The molecule further gave a Ki on Protease of 0.38 nM.
For `COc1ccc(S(=O)(=O)N(CC(C)C)C[C@@H](O)[C@H](Cc2ccccc2)NC(=O)c2ccc3c(c2)[C@H](NC(=O)OC(C)(C)C)CCS3)cc1`, in that order: above 1000 nM and 26.7 nM.
For `COc1ccc(S(=O)(=O)N(CC(C)C)C[C@@H](O)[C@H](Cc2ccccc2)NC(=O)c2ccc3c(c2)[C@@H](N)CCS3(=O)=O)cc1` the same measures were above 1000 nM and 15.8 nM.
For `COc1ccc(S(=O)(=O)N(CC(C)C)C[C@@H](O)[C@H](Cc2ccccc2)NC(=O)c2ccc3c(c2)[C@H](N)CCS3(=O)=O)cc1` the same measures were above 1000 nM and 18 nM.
